System: MS2 coat protein
Experiment: apparent Kd, MS2 coat protein; higher = weaker binding; RNA-MaP array; FMN 200 µM where present
Summary of the method: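 In 100 mM Tris-HCl pH 7.5, 80 mM KCl, 4 mM MgCl2, BSA, DTT, yeast tRNA and Tween-20, SNAP-549-labelled MS2 coat protein was titrated from 0.7 or 1.5 nM, doubling to 3 µM, over designs transcribed by stalled E. coli RNA polymerase on Illumina sequencing-chip clusters. This was done first without ligand, then with ligand held constant. After green signal was normalised to red-channel RNA signal and control-cluster median Fmax, the apparent Kd was taken as the median of filtered per-cluster binding-curve fits.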

[1] = designed as: OFF switch for flavin mononucleotide, no ligand
[2] = ligand present: flavin mononucleotide, designed as: OFF switch for flavin mononucleotide
[3] = designed as: ON switch for flavin mononucleotide, no ligand
[4] = ligand present: flavin mononucleotide, designed as: ON switch for flavin mononucleotide

| Sequence | apparent Kd [1] [nM] | apparent Kd [2] [nM] | apparent Kd [3] [nM] | apparent Kd [4] [nM] |
| --- | --- | --- | --- | --- |
| UCACGGCAUGUAGGAUAUGCAUAGCAUUGCUAUGCAGAAGGACAUGAGGAUCACCCAUGUAUGUAUUCCAUACUAUUCCCGUGU | 7.42 | 14.8 |  |  |
| UCCUUGGAAGGAUAUCGAUAGGCUUACAUGAGGAUCACCCAUGUUGGGAUGUCUUUCUGUCGAGAAGGUUCGUUUU | 19.7 | 21.4 |  |  |
| GACAUUGGCAAGAAGGCAAACAUGAGGAUCACCCAUGUUCUGUAUGUAUUUUGAGGAUAUUGCCAAUGUAUGUGGAUCACCCAA | 8.91 | 10.1 |  |  |
| CGGAGGUCAGGAUAUGCAUGGCGGGACUUGCGUCGUGGCGUGCAGAAGGGACAUGAGGAUCACCCAUGUGGAGC | 82.2 | 145 |  |  |
| UAGAUGGGAGGAUAUACGUAGAUGCAGGUUCGUGUGGUGCUACAUGAGGAUCACCCAUGUAGAAGGCCCGUCUU | 14.8 | 48.9 |  |  |
| UUACGUCCCGUUUACAUGAGGAUCACCCAUGUCGAAAGAGCGGAGGAUAUGCUACCUAGUUGGUAGCAGAAGGCUGCAACGUCG |  |  | 35.2 | 46.5 |
| UAUCAAUUUAUGGGAUUAGAUUAUGAGGAUAUCAUUUUUUUAUACAUGAGGAUCACCCAUGUUUCUGAGAAGGCAUAAUUAAUA |  |  | 16.9 | 6.29 |
| AAAACAUGAGGAUCACCCAUGUAAAGAACGGUUAAUAAAUGUGAGGAUAUACUAAAAUUUAGGUAGUAGAAGGCACUGGGUACA |  |  | 24.1 | 25.7 |
| ACCUCACAUGAGGAUCACCCAUGUCAGGAUAUUCAAACAGGCGAAACUCCGCCUUCUCGAAGAAGGGACAUUAA | 15.9 | 64.5 |  |  |
| CGAUAGGACAGAGGAUAUACACAUGAGGAUCACCCAUGUGAUUACAACGCGAAAGCGCCAAACAUGUAGAAGGCUGUCCUAUCG | 22.7 | 12 |  |  |
| UUUUAACAUGAGGAUCACCCAUGUGAGGAUAUCGAAAUUUAUAUUUAUAUUAAUUAAUCGAGAAGGCACAUUUU | 151 | 156 |  |  |
| AUACUCAUGUAAGGAUAUGCAGCCGUUUCGGCUGCAGAAGGUACUAUAAUACAUGAGGAUCACCCAUGUCUCUCGCAUUGCGAG |  |  | 131 | 178 |
| AAUUACAUGUAGAAGGUACUUUCAUAAGUGUUGUAAGGAUAUACCAAUUUAUUAGUUUUAAAGAUACAUGAGGAUCACCCAUGU |  |  | 8.59 | 8.18 |
| UUAUUAUGUGUAGGAUAUGCAUAUUAUUAUUAUGCAGAAGGACAUGAGGAUCACCCAUGUAUAUUAUUAAUAUAUAUUAUAUAU | 13.9 | 15.7 |  |  |
| GAGUAGUUGAAAGGAUAUUGAUUGUUAUAGAAUCAAGAAGGUUCUAACAUGAGGAUCACCCAUGUAGGACUAUUCCUGUGUAUC |  |  | 12.3 | 9.66 |
| CACCCACAUGAGGAUCACCCAUGUGAGGAUAUGAUACUAUGUACUUCGGUACAUAGUAUCAGAAGGCACAGGUG | 32 | 106 |  |  |
| GUAGCAUACCGAGGAUAUUCAAAUAAUAAAUAAACAUGAGGAUCACCCAUGUGGCGAAAGCCUAGGGAGAAGGCGGAAUGCUAC |  |  | 48.2 | 16.9 |
| UCACUCAAGUUAGGAUAUGGAUCGGAAAACGAUCCAGAAGGAACAUGGGAACAUGAGGAUCACCCAUGUUCCAGAAACGAGUGA |  |  | 413 | 155 |
| AGUUAAUAUCGAGGAUAUCUCAUGGAGACAUGAGGAUCACCCAUGUGAAUGGGAGAAGGCGAUAUUAACAGCAUGUUACAUGCA |  |  | 284 | 21.2 |
| AAACCGUGUGGAGGAUAUGCAGUUGAGGUGAGGUGGCAACUCUAUACGACCGCAGAAGGCCACAUGAGGAUCACCCAUGUAGGU | 293 | 61.5 |  |  |
| AACAGUGCAAUAAUAAUAAGAUCUACAUGAGGAUCACCCAUGUAGGAUAUCGUCAGGAAUACUGACGAGAAGGACAUAGCACUG | 13.9 | 15.6 |  |  |
| CGAUAUAUGAAGGGCGAAAGCCCACAUGAGGAUCACCCAUGUAGAAGGCGGGCCGCAACGCGGCCCGAGGAUAUAUAAUAUACA |  | 9.15 |  |  |
| CAGCGAAAGUAGAAGGCAGUACUGAUACAGUACUGAGGAUAUACAUGAGGAUCACCCAUGUUCUUCAGCUGGAAAUAAAUAAAA | 8.02 | 124 |  |  |

— the EternaBench riboswitch data
